Measured values as given in ChEMBL document CHEMBL4732265, “Identification of Piperidine-3-carboxamide Derivatives Inducing Senescence-like Phenotype with Antimelanoma Activities” (ACS Med Chem Lett, 2021).
Active and inactive are the calls of the source. The rule behind the calls is not given here.

What was measured:
A-375 [1] = assay: Induction of senescence in human A-375 cells treated for 3 days by Hoechst staining based imaging analysis; format: functional, cell-based; details: A-375, 72 h
Method in brief: (§1)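 A375 melanoma cells were treated for 3 days with a 3-fold dilution series in 0.5% DMSO and stained with Hoechst 33342, LysoTracker Red DND-99 and CellMask. Image analysis scored cell and nucleus size, granule size and spacing, and cytoplasmic texture to give the percentage of senescent cells per well. EC50 is the concentration inducing senescence in half the population, taken from dose–response curves. Run in duplicate; Z′ about 0.8.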

A-375 [2] = assay: Antiproliferative activity in human A-375 cells assessed as reduction of cell number; format: functional, cell-based
Method in brief: (§2)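 A375 human melanoma cells exposed to compound for 3 days in 3-fold serial dilution in 0.5% DMSO. Cells were stained with Hoechst 33342, LysoTracker Red DND-99 and CellMask, then imaged and segmented by a customized algorithm. Cell number per well was counted, and IC50 is the concentration reducing cell number by 50%, taken from dose–response curves. Run in duplicate.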

A-375 [3] = assay: Induction of senescence-like phenotype in human A-375 cells assessed as phenotypic changes after 3 days; format: functional, cell-based; details: time 3.0 day; method in brief: as §1
A-375 [4] = assay: Anti melanoma activity in human A-375 cells assessed by decreased cell number measured after 3 days; format: functional, cell-based; details: time 3.0 day; method in brief: as §2
[5] = Metabolic stability at phase 1 in human liver microsomes; format: ADME, Microsome
[6] = Metabolic stability at phase 1 in mouse liver microsomes; format: ADME, Microsome
A-375 [7] = assay: Induction of cell senescence in human A-375 cells assessed by increased SA-beta-Gal activity at 37 nM measured after 3 days by Hoechst staining based imaging analysis; format: functional; details: time 3.0 day
Method in brief: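 A375 cells were treated with or without 37 nM agent in 0.5% DMSO for 3 days. Senescence was read in two ways: by Hoechst 33342/LysoTracker Red/CellMask phenomic imaging, and by SA-β-gal staining.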

A-375 [8] = assay: Anti melanoma activity in human A-375 cells assessed as inhibition of cell growth after 3 days; format: functional, cell-based; details: time 3.0 day; method in brief: as §2
A-375 [9] = assay: Induction of senescence-like phenotype in human A-375 cells assessed as enlarged cell size after 3 days by staining based imaging assay; format: functional; details: time 3.0 day; method in brief: as §1
A-375 [10] = assay: Induction of senescence-like phenotype in human A-375 cells assessed as nucleus size with increasing cytoplasmic granularity after 3 days by staining based imaging assay; format: functional, cell-based; details: time 3.0 day; method in brief: as §1

| Structure (SMILES) | EC50 (A-375 [1]) | IC50 (A-375 [2]) | also measured |
| --- | --- | --- | --- |
| COc1cccc2c1C(=O)c1c(O)c3c(c(O)c1C2=O)C[C@@](O)(C(=O)CO)C[C@@H]3O[C@H]1C[C@H](N)[C@H](O)[C@H](C)O1 [DOXORUBICIN] |  | 8 nM | Activity (A-375 [7]): Active |
| O=C(Nc1ccc(-c2cscn2)cc1)C1CCCN(Cc2ccccc2F)C1 (centres undefined) | 7000 nM | 4000 nM |  |
| O=C(Nc1ccc(-c2ccoc2)cc1)C1CCCN(Cc2ccc(F)c(F)c2)C1 (centres undefined) | 3000 nM | 1290 nM |  |
| COc1cccc(CN2CCCC(C(=O)Nc3ccc(-c4cscn4)cc3)C2)c1 (centres undefined) | > 20000 nM | > 20000 nM |  |
| O=C(Nc1ccc(-c2cscn2)cc1)C1CN(Cc2ccc(F)c(F)c2)C1 | > 20000 nM | > 20000 nM |  |
| O=C(NC1CCCN(Cc2ccc(F)c(F)c2)C1)c1ccc(-c2cscn2)cc1 (centres undefined) | > 20000 nM | > 20000 nM |  |
| O=C(Nc1ccc(-c2cscn2)cc1)C1CCCN(S(=O)(=O)c2ccc(F)c(F)c2)C1 (centres undefined) | > 20000 nM | > 20000 nM |  |
| O=C(Nc1ccc(-c2ccc[nH]2)cn1)[C@H]1CCCN(Cc2ccc(F)c(F)c2)C1 | 40 nM | 30 nM | Activity (A-375 [3]): Active; Activity (A-375 [8]): Active; Activity (A-375 [9]): Active; Activity (A-375 [10]): Active; Stabilty [5]: Stable; Stabilty [6]: Stable |
| O=C(Nc1ccc(-c2ccco2)cc1)C1CCCN(Cc2ccc(F)c(F)c2)C1 (centres undefined) | 2200 nM | 1040 nM |  |
| O=C(Nc1ccc(-c2ccccc2)cc1)C1CCCN(Cc2ccc(F)c(F)c2)C1 (centres undefined) | 5000 nM | 2580 nM |  |
| O=C(Nc1ccc(-c2cscn2)cc1)C1CCCN(Cc2ccc3c(c2)OCO3)C1 (centres undefined) | 600 nM | 630 nM |  |
| O=C(Nc1ccc(-c2ccncc2)cc1)C1CCCN(Cc2ccc(F)c(F)c2)C1 (centres undefined) | 1180 nM | 600 nM |  |
| O=C(Nc1ccc(-c2cscn2)cc1)C1CCCN(Cc2cccc(F)c2)C1 (centres undefined) | 5000 nM | 2450 nM |  |
| O=C(Nc1ccc(-c2cscn2)cc1)C1CCN(Cc2ccc(F)c(F)c2)CC1 | 19000 nM | > 20000 nM |  |
| O=C(Nc1ccc(-c2cscn2)cc1)C1CCCN(Cc2cccc(F)c2F)C1 (centres undefined) | 10000 nM | 1480 nM |  |
| O=C(Nc1ccc(-c2c[nH]cn2)cc1)C1CCCN(Cc2ccc(F)c(F)c2)C1 (centres undefined) | 16000 nM | > 20000 nM |  |
| O=C(Nc1ccc(-c2cscn2)cc1)C1CCCN(Cc2cc(F)c(F)c(F)c2)C1 (centres undefined) | 1260 nM | 400 nM |  |
| O=C(Nc1ccc(-c2cscn2)cc1)C1CCCN(Cc2ccc(F)cc2)C1 (centres undefined) | 5000 nM | 2250 nM |  |
| O=C(Nc1ccc(-c2cscn2)cc1)C1CCCN(Cc2cc(F)cc(F)c2)C1 (centres undefined) | 1500 nM | 1360 nM |  |
| O=C(Nc1ccc(-c2ccc[nH]2)cc1)[C@H]1CCCN(Cc2ccc(F)c(F)c2)C1 | 140 nM | 190 nM |  |
| O=C(Nc1ccc(-c2ccn[nH]2)cc1)C1CCCN(Cc2ccc(F)c(F)c2)C1 (centres undefined) | 580 nM | 520 nM |  |
| O=C(Nc1ccc(-c2cscn2)cc1)C1CCCN(Cc2ccc(Cl)c(Cl)c2)C1 (centres undefined) | 3000 nM | 1730 nM |  |
| O=C(Nc1ccc(-c2cscn2)cc1)C1CCN(Cc2ccc(F)c(F)c2)C1 (centres undefined) | 8000 nM | 10000 nM |  |
| O=C(Nc1ccc(-c2cscn2)cc1)C1CCCN(Cc2ccc3cn[nH]c3c2)C1 (centres undefined) | > 20000 nM | > 20000 nM |  |
| O=C(Nc1ccc(-c2ccsc2)cc1)C1CCCN(Cc2ccc(F)c(F)c2)C1 (centres undefined) | 1930 nM | 950 nM |  |
| O=C(Nc1ccc(-c2ncc[nH]2)cc1)C1CCCN(Cc2ccc(F)c(F)c2)C1 (centres undefined) | 8000 nM | 19000 nM |  |
| O=C(Nc1ccc(-c2cscn2)cc1)C1CCCN(Cc2cccnc2)C1 (centres undefined) | > 20000 nM | > 20000 nM |  |
| O=C(Nc1ccc(-c2cscn2)cc1)C1CCCN(Cc2cccc(C(F)(F)F)c2)C1 (centres undefined) | > 20000 nM | > 20000 nM |  |
| O=C(Nc1ccc(-c2ccccn2)cc1)C1CCCN(Cc2ccc(F)c(F)c2)C1 (centres undefined) | 11000 nM | 9000 nM |  |
| O=C(Nc1ccc(-c2ccc[nH]2)cc1)C1CCCN(Cc2ccc(F)c(F)c2)C1 (centres undefined) | 720 nM | 360 nM |  |

Continued, in another order:

| EC50 (A-375 [1]) | IC50 (A-375 [2]) | Structure (SMILES) | also measured |
| --- | --- | --- | --- |
| 100 nM | 130 nM | O=C(Nc1ccc(-c2ccc[nH]2)cc1F)[C@H]1CCCN(Cc2ccc(F)c(F)c2)C1 |  |
| 1240 nM | 880 nM | O=C(Nc1ccc(-c2cscn2)cc1)C1CCCN(Cc2ccc(F)c(F)c2)C1 (centres undefined) | Activity (A-375 [3]): Active; Activity (A-375 [4]): Active; Stabilty [5]: Stable; Stabilty [6]: Stable |
| 2610 nM | 1420 nM | O=C(Nc1ccc(-c2cc[nH]c2)cc1)C1CCCN(Cc2ccc(F)c(F)c2)C1 (centres undefined) |  |
| > 20000 nM | > 20000 nM | O=C(Nc1ccc(-c2cscn2)cc1)C1CCCN(Cc2cccc(OC(F)(F)F)c2)C1 (centres undefined) |  |
| > 20000 nM | > 20000 nM | O=C(Nc1ccc(-c2cscn2)cc1)C1CCCN(C(=O)c2ccc(F)c(F)c2)C1 (centres undefined) |  |
| 4000 nM | 580 nM | COc1cc(-c2cscn2)ccc1NC(=O)C1CCCN(Cc2ccc(F)c(F)c2)C1 (centres undefined) |  |
| > 20000 nM | > 20000 nM | O=C(Nc1ccc(-c2cscn2)cc1)C1CCCN(Cc2ccccc2)C1 (centres undefined) |  |
| 160 nM | 220 nM | O=C(Nc1ccc(-c2ccc[nH]2)cc1)[C@H]1CCCN(Cc2ccc3c(c2)OCO3)C1 |  |
| 1060 nM | 610 nM | O=C(Nc1ccc(-c2cccnc2)cc1)C1CCCN(Cc2ccc(F)c(F)c2)C1 (centres undefined) |  |
| 530 nM | 390 nM | O=C(Nc1ccc(-c2cccs2)cc1)C1CCCN(Cc2ccc(F)c(F)c2)C1 (centres undefined) |  |
| 800 nM | 240 nM | O=C(Nc1ccc(-c2nccs2)cc1)C1CCCN(Cc2ccc(F)c(F)c2)C1 (centres undefined) |  |
| 3000 nM | 730 nM | Cc1cc(NC(=O)[C@H]2CCCN(Cc3ccc(F)c(F)c3)C2)ccc1-c1ccc[nH]1 |  |
| > 20000 nM | > 20000 nM | O=C(Nc1ccc2scnc2c1)C1CCCN(Cc2ccc(F)c(F)c2)C1 (centres undefined) |  |
| 19900 nM | 18000 nM | O=C(Nc1ccc(-c2ccc[nH]2)cc1)[C@@H]1CCCN(Cc2ccc(F)c(F)c2)C1 |  |
| 4000 nM | 6000 nM | O=C(Nc1ccc(-c2cscn2)cc1)[C@@H]1CCCN(Cc2ccc(F)c(F)c2)C1 |  |
| 270 nM | 190 nM | O=C(Nc1ccc(-c2cscn2)cc1)[C@H]1CCCN(Cc2ccc(F)c(F)c2)C1 |  |
| 4000 nM | 3010 nM | O=C(Nc1ccc(-c2ccc[nH]2)nc1)[C@H]1CCCN(Cc2ccc(F)c(F)c2)C1 |  |
